What all share (type): functional
For test [1], the system named is MCF7. As to the kind of experiment: Cytotoxicity against human MCF7 cells assessed as cell growth at 10 uM after 48 hrs by sulforhodamine B assay relative to control. The note with it: MCF7, 48 h, read-out: Activity. In a few lines:
(§1)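 Adherent cells were grown in RPMI 1640 with 5% FBS and 2 mM L-glutamine, seeded at 5000–40 000 cells/well by doubling time, and held 24 h at 37 °C, 5% CO2 before drug. Time-zero plates were TCA-fixed. Compound in DMSO, single dose 10 μM, 48 h. Cells were fixed with cold TCA (final 10%, 60 min, 4 °C) and stained with 0.4% SRB. Bound dye was dissolved in 10 mM Tris base and read at 515 nm. Percent growth was derived from time-zero, control and treated absorbances.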
In general terms: The SRB assay estimates cell density from bound dye.

The subject of test [2] is MDA-MB-468. Nature of the test: Cytotoxicity against human MDA-MB-468 cells assessed as cell growth at 10 uM after 48 hrs by sulforhodamine B assay relative to control. The note with it: MDA-MB-468, 48 h, read-out: Activity. In a few lines:
as §1

A short description of test [3]: Cytotoxicity against human UO31 cells assessed as cell growth at 10 uM after 48 hrs by sulforhodamine B assay relative to control. The note with it: UO-31, 48 h, read-out: Activity. In a few lines:
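NCI-60 single-dose screen. Cells were grown in RPMI 1640 with 5% FBS and 2 mM L-glutamine, seeded at 5000–40 000 cells/well according to doubling time, and pre-incubated 24 h at 37 °C, 5% CO2. Time-zero plates were TCA-fixed at dosing. Compound in DMSO was given at 10 μM for 48 h. Cells were then fixed in cold TCA, stained with 0.4% SRB, solubilised in 10 mM Tris base and read at 515 nm. Growth % was calculated from time-zero, control and treated absorbances.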

The structures appear in SMILES notation.

Consider `COc1nccc2c(Nc3ccccc3)nc(N)nc12`, for which the growth at 10 µM came out at 78.5% in test [1], 56.5% in test [2] and 88.3% in test [3].
The corresponding values for `COc1nccc2c(Nc3ccc(Cl)cc3)nc(N)nc12` are 62.2%, 60% and 42.9%.
The corresponding values for `COc1ccc(Nc2nc(N)nc3c(OC)nccc23)cc1` are 73%, 76.3% and 57.7%.
The corresponding values for `COc1nccc2c(Sc3ccccc3)nc(N)nc12` are 91.9%, 112% and 75.3%.
As for `COc1nccc2c(-c3ccccc3)nc(N)nc12`, the results for the growth at 10 µM in test [1], in test [2] and in test [3] were 96.5%, 98.2% and 93.8%, respectively.
The corresponding values for `COc1ccc(-c2nc(N)nc3c(OC)nccc23)cc1` are 86.3%, 97.9% and 108%.
The corresponding values for `COc1nccc2c(-c3ccc(Cl)cc3)nc(N)nc12` are 75.3%, 90.3% and 86.2%.
With `Nc1nc(Nc2ccccc2)c2ccnc(O)c2n1`, the growth at 10 µM is 80.8% in test [1], 126% in test [2] and 73.7% in test [3].
With `Nc1nc(Nc2ccc(Cl)cc2)c2ccnc(O)c2n1`, the growth at 10 µM in test [1] was 81%; in test [2], 135%; in test [3], 54.5%.
Consider `COc1ccc(Nc2nc(N)nc3c(O)nccc23)cc1`, for which the growth at 10 µM in test [1] worked out at 79.7%; in test [2], 118%; in test [3] it was 64.6%.
The corresponding values for `Nc1nc(Sc2ccccc2)c2ccnc(O)c2n1` are 91.6%, 120% and 86.8%.
The like results for `Nc1nc(-c2ccccc2)c2ccnc(O)c2n1` were, in that order, 111%, 101% and 91.9%.
The like results for `COc1ccc(-c2nc(N)nc3c(O)nccc23)cc1` were, in that order, 95.7%, 110% and 94.6%.
On to `Nc1nc(-c2ccc(Cl)cc2)c2ccnc(O)c2n1`, for which the growth at 10 µM worked out at 94.1% in test [1], 108% in test [2] and 96.9% in test [3].
As for `Nc1nc(-c2cccc(F)c2)c2ccnc(O)c2n1`, the values for the growth at 10 µM in test [1], in test [2] and in test [3] were 83.3%, 107% and 117%, respectively.

The record behind these values is ChEMBL document CHEMBL3217692, “Synthesis and cytotoxicity evaluation of novel pyrido[3,4-d]pyrimidine derivatives as potential anticancer agents” (2012).
